Screening results as filed in PubChem BioAssay.
An excerpt weighted towards active compounds, which were near 2.7% of everything screened.
Yeast growth inh – chemicals that inhibit yeast BB579 growth in restrictive medium (lifespan-shortening candidates) | S. cerevisiae BB579 growth, OD615, 48 h | hit rate 0.51% among 140,000 | inhibition, % at 10 µM;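 active = inhibition above a set limit, 3 SD over the mean compound inhibition, cut at about 44% in these data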
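Assay system – yeast BB579 (DeaD) · Dosing – single compound dose of 10 µM, 0.25% DMSO final · Detection – OD615 turbidity measurement · Buffer or medium – CSMM-D restrictive synthetic medium containing dextrose (glucose) · Benchmarks – positive control amphotericin B 10 µg/mL · Incubation – 48 h exposure, 30 °C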
RAM network inh – yeast RAM network inhibition | S. cerevisiae dse1pr::URA3 reporter, 5-FOA growth OD615, 2 d; analog-sensitive cbk1-as2 kinase mutant strain | inhibition, % at 50 µM | hit rate 1.8% among 190,000 | AID 868;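 active = inhibition above a set limit, 3 SD over mean compound inhibition, cut at about 8.4% in these data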;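 note: 0% = DMSO-only wells with no growth and 100% = 10 µM 1-NA-PP1 full growth; inhibition rescues growth on 5-FOA so higher OD means more RAM inhibition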
Yeast lifespan up – yeast lifespan extension; AID 775; inhibition of the nicotinamide effect, % at 10 µM; S. cerevisiae growth with nicotinamide, OD615; deaD strain in restrictive glucose medium; hit rate 0.68% among 130,000;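 active = inhibition above a set limit, placed 3 SD over the median of all compounds, cut at about 26% in these data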;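 note: 0% = nicotinamide-treated wells and 100% = cells grown without nicotinamide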
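System: Modified budding yeast, DeaD strain | Buffer or medium: Restrictive glucose medium | Also added: 1.5 mM nicotinamide | Doses: 10 µM single point, 0.25% DMSO | Schedule: 48 h compound exposure at 30 °C, humidified | Detection: Absorbance at 615 nm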
sdo1 growth – compounds rescuing growth of sdo1-depleted yeast, bone marrow failure model; z-score at 10 µM; S. cerevisiae sdo1-depleted JHY4D growth rescue, OD600 30 h; active compounds read high; pdr5 snq2 efflux-pump mutant strain; hit rate 0.21% among 140,000;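 active = z-score above 3 at both the 24 hr and the 30 hr optical density reads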;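 note: z-score against mean and SD of all compound wells on the same plate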
SDO1 rescue DR – SDO1-depleted yeast growth rescue confirmation | shares compounds with sdo1 growth | S. cerevisiae JHY4D (SDO1-depleted) growth rescue, OD600, 30 h; active compounds read high; efflux-deficient strain, SNQ2 and PDR5 mutated | OD recovery (concentration not given with the values) | hit rate 44% among 440 | AID 949;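 active = yeast growth recovered at 30 hours, either rising with dose fitted slope above 0.001 or with average optical density gain above 0.07, some results past the limit were not filed as active; inactive = growth falling with dose or no effect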;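 note: gain in OD600 from 0 h to 30 h averaged across all seven doses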
* hit, by the source's call; . = not tested or not shown; ! = repeats disagree; [ ] = dose if it differs, or a comment.

SMILES | Yeast growth inh | RAM network inh | Yeast lifespan up | sdo1 growth | SDO1 rescue DR
Cn1c(CNC(=O)c2ccc(Cl)c(Cl)c2)nnc1SCC(=O)Nc1sc2c(c1C#N)CCCC2 | -48 | 5 | -5 | 4.7* | 0.048
O=C(CN1CCc2ccccc2C1)c1cccs1 | 17 | 0 | 2 | 5.6* | 0.096*
C=C(C)COc1ccc(-c2nc(N)ncc2Oc2ccc(OC)cc2)c(O)c1 | -24 | 8 | -4 | 3.5* | 0.035
COc1ccc(NC(=O)c2cc(-c3ccc(OC)c(OC)c3)on2)cc1OC | -38 | 5 | -12 | 1.8 | 0.068
CCOC(=O)c1sc(=S)n(-c2ccccc2)c1N | -2 | 1 | . | 4* | 0.056
CCN(CC)S(=O)(=O)c1cc(C(=O)Nc2cccnc2)ccc1Cl | -23 | 2 | -6 | 3.3* | 0.093*
C=CCn1c(SCC(=O)Nc2cc(C)on2)nc2sc3c(c2c1=O)CCCC3 | -1 | 5 | -11 | -2.4 | .
CCOC(=O)C(/C(C)=N/NC(=O)C1CC1c1ccccc1)C(C)C (stereo not drawn) | 25 | 2 | 4 | -0.41 | .
Cc1cc(C)nc(SCC(=O)c2cc3ccccc3oc2=O)n1 | -8 | 0 | 26 | 1.4 | .
COc1ccc(Cl)cc1C(=O)Nc1nnn(C)n1 | -37 | 1 | -9 | 2.3 | 0.071
COC(=O)c1cc(OC)c(OC)cc1NC(=S)N1CCN(C)CC1 | -48 | 1 | 16 | 3.1*! | 0.05
CN1CCC/C1=C1/C(=O)N(c2ccccc2)N=C1NC(=O)Nc1cccc(Cl)c1 | . | -1 | . | . | .
N#Cc1ccc(C23CC4CC(CC(C4)C2)C3)[nH]c1=O | -22 | 1 | 6 | -0.26 | .
O=C(CCSCCC(=O)NCCN1CCOCC1)NCCN1CCOCC1 | 4 | -1 | -5 | 0.83 | .
Cn1c(=O)c2c(SCCN3CCOCC3)nc(C3CCCC3)nc2n(C)c1=O | . | 1 | . | . | .
CCCCNS(=O)(=O)c1ccc2nc(SCC(=O)Nc3ccccc3Cl)[nH]c2c1 | -27 | 9.4* | -5 | 2.2 | 0.11*
CCOC(=O)[C@@H]1C(c2c(OC)cc(OC)cc2OC)=NO[C@@H]1C(=O)OCC | -1 | 2 | 6 | 6* | 0.071*
COC(=O)C1CC(=O)c2ccsc2C1 (stereo not drawn) | -13 | 1 | -1 | 1.8 | .
CCOc1ccc(CCNC(=O)C2CCN(C(=O)N(C)C)CC2)cc1OCC | -46 | 3 | -16 | 2 | 0.055
CCCc1cc(-c2[nH]ncc2-c2ccc3c(c2)OCCCO3)c(O)cc1OC | -32 | 8 | -16 | -1.7 | .
CCOC(=O)C/C(N)=N/N(C)c1ncc(C(F)(F)F)cc1Cl | . | 0 | . | . | .
O=C1c2ccccc2C(=O)N1OCc1cccc(Cl)c1 | -42 | 3 | -14 | 0.09 | .
O=C(N1CCN(c2ccccc2)CC1)C(F)(F)C(F)(F)F | 11 | 1 | 0 | 3.4* | 0.042
CCCCC(=O)NC(=S)Nc1ccccc1N1CCCCC1 | -19 | -1 | -3 | -0.92 | .
CCOC(=O)c1cnc2ccc(C)cc2c1Sc1ccc(F)cc1 | 0 | -2 | -8 | 13* | 0.097*
SMILES | Yeast growth inh | RAM network inh | Yeast lifespan up | sdo1 growth | SDO1 rescue DR
Cn1nc(OC(=O)Nc2ccccc2)cc1C(F)(F)F | -33 | 1 | -13 | 3.3*! | 0.077*
Cc1ccc(CNC(=O)CCCn2c(=O)[nH]c3ccccc3c2=O)cc1 | -44 | 3 | -6 | 8.9* | 0.029
Cc1cc2ncn(CCC(=O)NC(C)(C)C)c2cc1C | . | 0 | . | . | .
Cc1ccccc1N1CCN(C(=O)CN2C(=O)c3ccccc3C2=O)CC1 | -35 | 1 | -4 | 7.4* | 0.075*
S=C(NCc1ccncc1)Nc1cccc(Cl)c1 | -39 | 1 | 9 | 0.24 | .
O=C(C1CCCCC1)N1CCN(C(=O)C2CCCCC2)CC1 | 7 | -1 | -16 | 11* | 0.041
CCOc1ccc(C(=O)NC(=S)Nc2ccccc2OC)cc1[N+](=O)[O-] | -22 | 3 | 4 | 1.5 | 0.077*
O=S(=O)(c1ccc2c(c1)OCCO2)N1CCC(c2nc3ccc(Cl)cc3[nH]2)CC1 | -16 | -1 | -12 | 9.1* | 0.07
Cc1ccc(-n2nnnc2SCC(=O)NC2CCCc3ccccc32)cc1 (stereo not drawn) | -27 | 5 | -5 | -0.57 | .
COC(=O)c1cccc(NC(=O)c2ccc3c(c2)C(=O)N(CC2CCCO2)C3=O)c1 (stereo not drawn) | -5 | 1 | -5 | 0.98 | 0.034
COc1ccccc1NC(=O)CSc1nnc(COc2ccccc2OC)n1C | . | -1 | . | . | .
CCN1CCCC1CNC(=O)CCNC(=O)c1cc(OC)c(OC)c(OC)c1 (stereo not drawn) | -30 | 2 | 1 | 3.3* | 0.083*
Cc1nn(CC(O)CN2c3ccccc3Sc3ccccc32)c(C)c1Br (stereo not drawn) | -66 | 3 | -7 | 4.5* | 0.045
CCOc1ncccc1C(=O)OCc1cccc([N+](=O)[O-])c1 | . | 5 | . | . | .
CCOC(=O)c1cnn(Cc2ccccc2)c1N | -47 | 0 | . | 6.1* | 0.066
CC(C)OCCCNC(=O)Nc1cccc2ccccc12 | . | 0 | . | . | .
CCC(CC)C(=O)Nc1cc(C(=O)OC)ccc1C(=O)OC | -28 | -1 | 4 | 10* | 0.025
CCOC(=O)c1cc(-c2ccc(N)cc2)sc1N | -40 | 0 | -15 | 0.43 | .
COC(=O)[C@H](C)NC(=O)COc1ccccc1 | -23 | 1 | -17 | 3.8* | 0.042
CN1C(=O)C(O)(CC(=O)/C=C/c2ccco2)c2cc(Br)ccc21 (stereo not drawn) | . | 3 | . | . | .
Cc1cc(C)nc(SCC(=O)NC2=NN=C(c3ccc(Br)cc3)CS2)n1 | -12 | 2 | -17 | 1.1 | 0.083*
Cn1c(=O)c2[nH]c(CNCc3ccccc3Cl)nc2n(C)c1=O | -13 | 0 | -8 | 1.4 | 0.069
CC(=O)N(C1=C(O)c2ccccc2C(=O)C1=O)C1CCCCC1 | -33 | 0 | -12 | 3.1*[12.9 µM] | 0.074*
CCOC(=O)c1c(C)c(-c2ccccc2)n(CC(=O)NCCCN(CC)CC)c1C | . | 0 | . | . | .
Brc1ccccc1-c1nnc(CSc2nncn2-c2ccccc2)o1 | -78 | 2 | -2 | -0.71 | .
SMILES | Yeast growth inh | RAM network inh | Yeast lifespan up | sdo1 growth | SDO1 rescue DR
O=C(O)/C=C/C(=O)Nc1ccc2nccnc2c1 | . | 3 | . | . | .
O=C(CCCN1C(=O)c2ccccc2C1=O)NCC1CCCO1 (stereo not drawn) | -10 | 1 | -1 | 2 | 0.035
COc1ccccc1NC(=O)CSc1nc(C)c2c(c1C#N)CCCC2 | -42 | 7 | -16 | 1.9 | 0.078*
O=C(NCC1CCCO1)c1ccc2c(=O)n(Cc3cccc(Br)c3)c(=S)[nH]c2c1 (stereo not drawn) | . | 6 | . | . | .
Cc1ccccc1NC(=O)c1sc(Cl)nc1-c1ccccc1 | 6 | 0 | -11 | -0.59 | .
CCOCCCNC(=O)CS(=O)(=O)Cc1nc(-c2cccc(OC)c2)oc1C | -50 | 2 | -7 | 12* | 0.073*
